Measurements taken from ChEMBL document CHEMBL1255417, “Correlation between in vitro activity of posaconazole and in vivo efficacy against Rhizopus oryzae infection in mice” (Antimicrob Agents Chemother, 2010).
In brackets after ≈: the same amount, converted by molar mass. Activity calls are given as the source filed them. The rule behind the calls is not given here.

Key:
Rhizopus arrhizus [1] = assay: Antifungal activity against drug-susceptible Rhizopus oryzae UTHSC 06-329 by broth microdilution method; assay type: functional
Method in brief: (§1)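 Posaconazole MIC in ug/ml, determined by broth microdilution following the CLSI guidelines for moulds (M38-A2).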

Rhizopus arrhizus [2] = assay: Antifungal activity against drug-susceptible Rhizopus oryzae UTHSC 05-3132 by broth microdilution method; assay type: functional; method in brief: as §1
Rhizopus arrhizus [3] = assay: Antifungal activity against drug-susceptible Rhizopus oryzae UTHSC 03-511 by broth microdilution method; assay type: functional
Method in brief: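 CLSI broth microdilution for filamentous fungi (M38-A2); MIC recorded in µg/ml against clinical isolates; breakpoints applied at 24 h.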

Rhizopus arrhizus [4] = assay: Antifungal activity against drug-susceptible Rhizopus oryzae UTHSC 03-112 by broth microdilution method; assay type: functional
Method in brief: (§2)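 Broth microdilution MIC in µg/ml, run per the CLSI (formerly NCCLS) guideline for filamentous fungi, M38-A2.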

Rhizopus arrhizus [5] = assay: Antifungal activity against drug-susceptible Rhizopus oryzae UTHSC 06-3827 by broth microdilution method; assay type: functional; method in brief: as §1
Rhizopus arrhizus [6] = assay: Antifungal activity against drug-intermediate Rhizopus oryzae UTHSC 04-3109 by broth microdilution method; assay type: functional; method in brief: as §2
Rhizopus arrhizus [7] = assay: Antifungal activity against drug-susceptible Rhizopus oryzae UTHSC 03-228 at 5 ug by disk diffusion assay; assay type: functional; conditions: read-out: DIZ
Method in brief: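 Neo-Sensitabs tablet diffusion on Mueller-Hinton agar, following the guidelines for molds. Tablets were 9 mm in diameter and held 5 µg of drug. The read-out was inhibition zone diameter in mm.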

Rhizopus arrhizus [8] = assay: Antifungal activity against drug-susceptible Rhizopus oryzae UTHSC 04-2459 at 5 ug by disk diffusion assay; assay type: functional; conditions: read-out: DIZ
Method in brief: (§3)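 Neo-Sensitabs tablet diffusion on Mueller-Hinton agar, following guidelines for molds; 9 mm tablets containing 5 µg posaconazole; inhibition zone diameter measured in mm; zone breakpoints applied at 24 h.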

Rhizopus arrhizus [9] = assay: Antifungal activity against drug-susceptible Rhizopus oryzae UTHSC 06-731 at 5 ug by disk diffusion assay; assay type: functional; conditions: read-out: DIZ
Rhizopus arrhizus [10] = assay: Antifungal activity against drug-susceptible Rhizopus oryzae UTHSC 06-329 at 5 ug by disk diffusion assay; assay type: functional; conditions: read-out: DIZ
Method in brief: (§4)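 Neo-Sensitabs tablet diffusion on Mueller-Hinton agar, run per the mould guidelines. Tablets are 9 mm in diameter and carry 5 ug posaconazole. The read-out is the inhibition zone diameter in mm.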

Rhizopus arrhizus [11] = assay: Antifungal activity against drug-susceptible Rhizopus oryzae UTHSC 06-2457 at 5 ug by disk diffusion assay; assay type: functional; conditions: read-out: DIZ; method in brief: as §4
Rhizopus arrhizus [12] = assay: Antifungal activity against drug-susceptible Rhizopus oryzae UTHSC 03-3110 at 5 ug by disk diffusion assay; assay type: functional; conditions: read-out: DIZ; method in brief: as §3
Rhizopus arrhizus [13] = assay: Antifungal activity against drug-susceptible Rhizopus oryzae UTHSC 05-3580 at 5 ug by disk diffusion assay; assay type: functional; conditions: read-out: DIZ; method in brief: as §4
Rhizopus arrhizus [14] = assay: Antifungal activity against drug-susceptible Rhizopus oryzae UTHSC 06-4336 at 5 ug by disk diffusion assay; assay type: functional; conditions: read-out: DIZ; method in brief: as §4
Rhizopus arrhizus [15] = assay: Antifungal activity against drug-susceptible Rhizopus oryzae UTHSC 02-2882 after 24 to 48 hrs; assay type: functional
Rhizopus arrhizus [16] = assay: Antifungal activity against drug-susceptible Rhizopus oryzae UTHSC 04-1613 after 24 to 48 hrs; assay type: functional
Method in brief: (§5)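 Minimum fungicidal concentration: 20 µl from each microdilution well showing complete inhibition (optically clear) plated on potato dextrose agar, incubated 35°C for 24 to 48 h; MFC taken as lowest drug concentration giving no growth.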

Rhizopus arrhizus [17] = assay: Antifungal activity against drug-susceptible Rhizopus oryzae UTHSC 06-4152 after 24 to 48 hrs; assay type: functional
Method in brief: (§6)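 Minimum fungicidal concentration taken from the broth microdilution plates. From each well with complete inhibition (optically clear), 20 ul is plated on potato dextrose agar. Plates are incubated at 35°C for 24 to 48 h. The MFC is the lowest drug concentration giving no growth.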

Rhizopus arrhizus [18] = assay: Antifungal activity against drug-susceptible Rhizopus oryzae UTHSC 03-1826 after 24 to 48 hrs; assay type: functional
Rhizopus arrhizus [19] = assay: Antifungal activity against drug-susceptible Rhizopus oryzae UTHSC 05-1679 after 24 to 48 hrs; assay type: functional; method in brief: as §5
Rhizopus arrhizus [20] = assay: Antifungal activity against drug-intermediate Rhizopus oryzae UTHSC 05-3032 after 24 to 48 hrs; assay type: functional
Rhizopus arrhizus [21] = assay: Antifungal activity against drug-intermediate Rhizopus oryzae UTHSC 03-3165 after 24 to 48 hrs; assay type: functional
Rhizopus arrhizus [22] = assay: Antifungal activity against drug-susceptible Rhizopus oryzae UTHSC 03-51 infected in OF1 mouse assessed as increase in mouse survival at 20-30 mg/kg, po bid treated 24 hrs after fungal infection; assay type: functional, organism-based
Method in brief: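 Male OF1 mice (30 g) immunosuppressed 1 day before infection with cyclophosphamide 200 mg/kg i.p. plus 5-fluorouracil 150 mg/kg i.v.; challenged i.v. via tail vein with 2 × 10^4 CFU; oral gavage twice daily for 7 days from 24 h post-challenge; ceftazidime 5 mg/day s.c. days 1–7; untreated controls; 10 mice/group; survival checked daily to day 20.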

Rhizopus arrhizus [23] = assay: Antifungal activity against drug-susceptible Rhizopus oryzae UTHSC 06-89 infected in OF1 mouse assessed as reduction in kidney fungal load at 10-30 mg/kg, po bid; assay type: functional, organism-based
Serum = assay: Drug level in human serum at 400 mg, po bid; assay type: ADME, organism-based; conditions: in vivo
Rhizopus arrhizus [24] = assay: Antifungal activity against drug-susceptible Rhizopus oryzae UTHSC 06-1351 after 24 to 48 hrs; assay type: functional; method in brief: as §6

CC[C@@H]([C@H](C)O)n1ncn(-c2ccc(N3CCN(c4ccc(OC[C@@H]5CO[C@@](Cn6cncn6)(c6ccc(F)cc6F)C5)cc4)CC3)cc2)c1=O [POSACONAZOLE]
MIC (Rhizopus arrhizus [1]): 0.5 µg/mL (≈ 0.713 µM) | MIC (Rhizopus arrhizus [2]): 0.5 µg/mL (≈ 0.713 µM) | MIC (Rhizopus arrhizus [3]): 0.25 µg/mL (≈ 0.357 µM) | MIC (Rhizopus arrhizus [4]): 0.5 µg/mL (≈ 0.713 µM) | MIC (Rhizopus arrhizus [5]): 1 µg/mL (≈ 1.43 µM) | MIC (Rhizopus arrhizus [6]): 2 µg/mL (≈ 2.85 µM) | zone of inhibition at 5 µg/disc (Rhizopus arrhizus [7]): 25 mm | zone of inhibition at 5 µg/disc (Rhizopus arrhizus [8]): 18 mm | zone of inhibition at 5 µg/disc (Rhizopus arrhizus [9]): 17 mm | zone of inhibition at 5 µg/disc (Rhizopus arrhizus [10]): 20 mm | zone of inhibition at 5 µg/disc (Rhizopus arrhizus [11]): 14 mm | zone of inhibition at 5 µg/disc (Rhizopus arrhizus [12]): 17 mm | zone of inhibition at 5 µg/disc (Rhizopus arrhizus [13]): 25 mm | zone of inhibition at 5 µg/disc (Rhizopus arrhizus [14]): 20 mm | MFC (Rhizopus arrhizus [15]): 0.5 µg/mL (≈ 0.713 µM) | MFC (Rhizopus arrhizus [16]): 0.5 µg/mL (≈ 0.713 µM) | MFC (Rhizopus arrhizus [17]): 1 µg/mL (≈ 1.43 µM) | MFC (Rhizopus arrhizus [18]): 0.5 µg/mL (≈ 0.713 µM) | MFC (Rhizopus arrhizus [19]): 0.5 µg/mL (≈ 0.713 µM) | MFC (Rhizopus arrhizus [20]): > 16 µg/mL | MFC (Rhizopus arrhizus [21]): 16 µg/mL (≈ 22.8 µM) | Activity (Rhizopus arrhizus [22]): Active | Activity (Rhizopus arrhizus [23]): Active | Drug uptake (Serum): < 1 µg/mL | MFC (Rhizopus arrhizus [24]): 0.5 µg/mL (≈ 0.713 µM)
